Measurements taken from ChEMBL document CHEMBL1137591, “Identification of a potent and stable antiproliferative agent by the prodrug formation of a thiolate histone deacetylase inhibitor” (Bioorg Med Chem Lett, 2007).

Tests used:
MDA-MB-231 = test: Inhibition of MDA-MB-231 cell proliferation (mean of two experiments); format: functional, cell-based, Homo sapiens
Outline: (§1)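 Cells were seeded at 1500 per well and held 24 h at 37 °C. They were then exposed for 48 h to a range of compound concentrations in RPMI-1640 with 10% FBS at 37 °C and 5% CO2. Staining used 0.5 mg/mL methylene blue for 30 min at room temperature. Dye was dissolved in 3% aqueous HCl and absorbance read at 660 nm. EC50 values are means of at least two experiments.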

NCI-H460 = test: Inhibition of NCI-H460 cell proliferation (mean); format: functional, cell-based; conditions: Homo sapiens; outline: as §1
A498 = test: Inhibition of A498 cell proliferation (mean); format: functional, cell-based; conditions: Homo sapiens; outline: as §1
PC-3 = test: Inhibition of PC-3 cell proliferation (mean); format: functional, cell-based; conditions: Homo sapiens; outline: as §1
T47D = test: Inhibition of T-47D cell proliferation (mean of two experiments); format: functional, cell-based; conditions: Homo sapiens; outline: as §1
DLD-1 = test: Inhibition of DLD-1 cell proliferation (mean); format: functional, cell-based; conditions: Homo sapiens; outline: as §1
Malme-3M = test: Inhibition of MALME-3M cell proliferation (mean); format: functional, cell-based; conditions: Homo sapiens; outline: as §1
HCT-116 = test: Inhibition of HCT116 cell proliferation (mean); format: functional, cell-based; conditions: Homo sapiens; outline: as §1
[1] = Stability (mean % remaining) in human plasma after incubation at 37 °C for 24h; format: ADME, cell-free; conditions: read-out: %R
Outline: (§2)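 Compounds were incubated in human plasma with sampling at 0, 2, 4, 8 and 24 h. The percentage of intact compound remaining was measured at each point. Values are means of at least three experiments.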

[2] = Stability (mean % remaining) in human plasma after incubation at 37 °C for 4h; format: ADME, cell-free; conditions: read-out: %R; outline: as §2
[3] = Stability (mean % remaining) in human plasma after incubation at 37 °C for 8h; format: ADME, cell-free; conditions: read-out: %R; outline: as §2
[4] = Stability (mean % remaining) in human plasma after incubation at 37 °C for 0h; format: ADME; conditions: read-out: %R; outline: as §2
[5] = Stability (mean % remaining) in human plasma after incubation at 37 °C for 2h; format: ADME, cell-free; conditions: read-out: %R; outline: as §2
Histone deacetylase 1 = Histone deacetylase 1 (Homo sapiens, UniProt Q13547); test: Inhibition of HDAC1
Sequence of Histone deacetylase 1 (Q13547 whole entry): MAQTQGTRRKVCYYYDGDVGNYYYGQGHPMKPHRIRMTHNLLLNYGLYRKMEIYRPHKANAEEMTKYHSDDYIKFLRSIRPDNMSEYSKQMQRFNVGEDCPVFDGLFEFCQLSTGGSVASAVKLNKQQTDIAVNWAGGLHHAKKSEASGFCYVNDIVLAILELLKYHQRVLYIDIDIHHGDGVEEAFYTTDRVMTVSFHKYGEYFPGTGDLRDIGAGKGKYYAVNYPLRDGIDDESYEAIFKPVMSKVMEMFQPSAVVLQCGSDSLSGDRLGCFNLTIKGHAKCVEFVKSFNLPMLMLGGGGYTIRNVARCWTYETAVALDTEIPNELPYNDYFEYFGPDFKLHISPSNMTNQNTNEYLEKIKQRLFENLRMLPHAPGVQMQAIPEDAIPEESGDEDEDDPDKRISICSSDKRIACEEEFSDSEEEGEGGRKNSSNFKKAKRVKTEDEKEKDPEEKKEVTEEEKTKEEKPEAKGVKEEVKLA

Compound | EC50 (MDA-MB-231; Homo sapiens, MDA-MB-231) [µM] | EC50 (NCI-H460) [µM] | EC50 (MDA-MB-231; mda-mb-231) [µM] | EC50 (A498) [µM] | EC50 (PC-3) [µM] | EC50 (T47D) [µM] | EC50 (DLD-1) [µM] | EC50 (Malme-3M) [µM] | EC50 (HCT-116) [µM] | remaining at 24 h [1] [%] | remaining at 4 h [2] [%] | remaining at 8 h [3] [%] | remaining at 0 h [4] [%] | remaining at 2 h [5] [%] | IC50 (Histone deacetylase 1) [µM]
COC(C(=O)SCCCCCCC(=O)Nc1nc(-c2ccccc2)cs1)c1ccccc1 (stereo unspecified) | > 20 | 11 |  |  |  |  |  |  |  |  |  |  |  |  | 
CC(C(=O)SCCCCCCC(=O)Nc1nc(-c2ccccc2)cs1)c1ccccc1 (stereo unspecified) | > 20 | 3.2 | 27 | 26 | 37 | > 100 | 86 | 33 | 23 |  |  |  |  |  | 
C[C@@H](Cc1ccccc1)C(=O)SCCCCCCC(=O)Nc1nc(-c2ccccc2)cs1 | 4 | 3 |  |  | 4.4 |  |  |  | 0.62 |  |  |  |  |  | 
C[C@H](Cc1ccccc1)C(=O)SCCCCCCC(=O)Nc1nc(-c2ccccc2)cs1 | 3.1 | 3.2 |  |  | 9.9 |  |  |  | 0.75 |  |  |  |  |  | 
CC(C)C(=O)SCCCCCCC(=O)Nc1nc(-c2ccccc2)cs1 | 4.4 | 2.1 |  | 6.8 | 9.5 | 8.3 | 2.3 | 4.3 | 1.3 | 49 | 71 | 63 | 100 | 86 | 
CC(Cc1ccccc1)C(=O)SCCCCCCC(=O)Nc1nc(-c2ccccc2)cs1 (stereo unspecified) | 1.9 | 1.5 |  | 2.6 | 3.2 | 4.3 | 1.8 | 3 | 1.2 | 100 | 99 | 99 | 100 | 100 | > 100
O=C(CCCCCCS)Nc1nc(-c2ccccc2)cs1 | > 20 | 7.6 |  |  |  |  |  |  |  |  |  |  |  |  | 0.048
O=C(CCCCCCSC(=O)C(Cc1ccccc1)Cc1ccccc1)Nc1nc(-c2ccccc2)cs1 | > 20 | > 20 |  |  |  |  |  |  |  |  |  |  |  |  | 
